ChEMBL document CHEMBL3091323, “Investigation of quinazolines as inhibitors of breast cancer resistance protein (ABCG2)” (Bioorg Med Chem, 2013)
The source made the active and inactive calls. The calls are words filed in the database; no cut-off is given here.

Assays:
MDR1 = MDR1 (Homo sapiens, UniProt P08183); test: (§1) Inhibition of MDR1 in human doxorubicin-resistant A2780adr cells assessed as Calcein AM accumulation at 10 uM treated 30 mins before Calcein AM addition measured up to 90 mins by fluorescence assay relative to control; format: cell-based, A2780 ADR; conditions: doxorubicin-resistant A2780adr cells, probe Calcein AM
[1] = target: T1, Broad substrate specificity ATP-binding cassette transporter ABCG2 (Homo sapiens, UniProt Q9UNQ0); test: Inhibition of human BCRP expressed in MDCK2 cells assessed as Hoechst 33342 accumulation treated 30 mins before Hoechst 33342 addition measured up to 120 mins by fluorescence assay; format: cell-based, MDCK-II
T1 sequence (Q9UNQ0 whole entry): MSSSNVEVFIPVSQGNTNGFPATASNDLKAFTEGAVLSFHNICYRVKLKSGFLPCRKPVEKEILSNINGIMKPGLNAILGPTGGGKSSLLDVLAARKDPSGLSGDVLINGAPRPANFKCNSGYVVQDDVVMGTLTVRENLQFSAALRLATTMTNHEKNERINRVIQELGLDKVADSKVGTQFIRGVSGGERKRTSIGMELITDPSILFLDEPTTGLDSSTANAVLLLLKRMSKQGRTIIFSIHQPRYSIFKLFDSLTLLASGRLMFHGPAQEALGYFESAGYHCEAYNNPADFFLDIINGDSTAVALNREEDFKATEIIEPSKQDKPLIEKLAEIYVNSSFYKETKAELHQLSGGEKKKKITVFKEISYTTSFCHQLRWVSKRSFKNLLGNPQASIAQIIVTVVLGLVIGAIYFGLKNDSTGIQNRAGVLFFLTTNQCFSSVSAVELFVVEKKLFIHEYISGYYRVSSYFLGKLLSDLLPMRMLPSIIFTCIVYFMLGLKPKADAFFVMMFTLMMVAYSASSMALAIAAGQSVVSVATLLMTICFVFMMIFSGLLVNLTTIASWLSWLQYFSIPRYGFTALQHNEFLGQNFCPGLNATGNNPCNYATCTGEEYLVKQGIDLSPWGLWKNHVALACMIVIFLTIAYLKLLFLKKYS

[2] = target: T1, Broad substrate specificity ATP-binding cassette transporter ABCG2; test: Inhibition of human BCRP expressed in MDCK2 cells assessed as pheophorbide A accumulation treated 30 mins before pheophorbide A addition measured up to 120 mins by flow cytometry; format: cell-based, MDCK-II
MRP1 = MRP1 (Homo sapiens, UniProt P33527); test: (§2) Inhibition of MRP1 in human 2008 cells assessed as Calcein AM accumulation at 10 uM treated 30 mins before Calcein AM addition measured up to 90 mins by fluorescence assay relative to control; format: cell-based; conditions: human, 2008 cells, probe Calcein AM
[3] = Cytotoxicity against MDCK cells after 72 hrs by MTT assay; format: cell-based, Canis lupus familiaris; conditions: dog
Outline: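 MTT assay in MDCK BCRP and parental MDCK cells: 2500 cells/well, 6 h attachment at 37 °C, 5% CO₂, compounds up to 100 µM for 72 h. MTT (5 mg/ml solution) added for 1 h, then lysis in DMSO. Absorbance read at 544 nm with 710 nm background correction. Controls were 10% DMSO medium and PBS only. GI₅₀ derived.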

MDCK-II = test: Increase of plasma membrane expression of BCRP expressing reporter gene GFP in BCRP-MDCK2 cells at 0.5 to 1.8 uM after 72 hrs by fluorescence assay; format: functional, cell-based; conditions: Canis lupus familiaris, in the assay text read “total expression” for “plasma membrane expression”
Outline: (§3)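 MDCK II cells transfected with human wild-type BCRP cDNA C-terminally fused to GFP. Seeded at 100,000 cells/well and treated 4 h later at final 0.5, 1.0 and 1.8 µM for 72 h at 37 °C. Surface BCRP measured by 5D3 antibody binding (FL2, 585 nm) and total BCRP by GFP (FL1, 520 nm) on a flow cytometer, gated on scatter. Geometric means normalized to untreated cells as 100%.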

[4] = Reduction of plasma membrane expression of BCRP expressing reporter gene GFP in BCRP-MDCK2 cells at 0.5 to 1.8 uM after 72 hrs by fluorescence assay relative to control; format: functional, cell-based; set-up: scale not given: the % may be the effect or the level left; conditions: Canis lupus familiaris, MDCK-II; outline: as §3
BCRP = test: Therapeutic index, ratio of GI50 for MDCK cells to IC50 for human BCRP expressed in MDCK2 cells; conditions: dog
[5] = target: T2, ATP-dependent translocase ABCB1 (Homo sapiens, UniProt P08183); test: Inhibition of MDR1 in human doxorubicin-resistant A2780adr cells assessed as Calcein AM accumulation treated 30 mins before Calcein AM addition measured up to 90 mins by fluorescence assay; format: cell-based, A2780 ADR
[6] = target: T2, ATP-dependent translocase ABCB1; test: as §1; format: cell-based, A2780 ADR; conditions: a2780 adr, 10 µM
[7] = target: Multidrug resistance-associated protein 1 (Homo sapiens, UniProt P33527); test: as §2; format: cell-based; conditions: human, 2008, 10 µM
[8] = target: T1, Broad substrate specificity ATP-binding cassette transporter ABCG2; test: Reversal of human BCRP-mediated multidrug resistant in MDCK2 cells assessed as increase of Hoechst 33342-induced cytotoxicity at 1 to 5 uM after 72 hrs by MTT assay; format: cell-based; conditions: mdck-ii
Outline: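 MDR reversal by MTT assay in MDCK BCRP cells with compounds at final 1 µM and 5 µM. Dose–response curves to Hoechst 33342 were compared with and without inhibitor and against sensitive MDCK cells. Conditions as for the MTT cytotoxicity assay: 2500 cells/well, 72 h, absorbance at 544/710 nm.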

Sequence of MDR1 (P08183 whole entry): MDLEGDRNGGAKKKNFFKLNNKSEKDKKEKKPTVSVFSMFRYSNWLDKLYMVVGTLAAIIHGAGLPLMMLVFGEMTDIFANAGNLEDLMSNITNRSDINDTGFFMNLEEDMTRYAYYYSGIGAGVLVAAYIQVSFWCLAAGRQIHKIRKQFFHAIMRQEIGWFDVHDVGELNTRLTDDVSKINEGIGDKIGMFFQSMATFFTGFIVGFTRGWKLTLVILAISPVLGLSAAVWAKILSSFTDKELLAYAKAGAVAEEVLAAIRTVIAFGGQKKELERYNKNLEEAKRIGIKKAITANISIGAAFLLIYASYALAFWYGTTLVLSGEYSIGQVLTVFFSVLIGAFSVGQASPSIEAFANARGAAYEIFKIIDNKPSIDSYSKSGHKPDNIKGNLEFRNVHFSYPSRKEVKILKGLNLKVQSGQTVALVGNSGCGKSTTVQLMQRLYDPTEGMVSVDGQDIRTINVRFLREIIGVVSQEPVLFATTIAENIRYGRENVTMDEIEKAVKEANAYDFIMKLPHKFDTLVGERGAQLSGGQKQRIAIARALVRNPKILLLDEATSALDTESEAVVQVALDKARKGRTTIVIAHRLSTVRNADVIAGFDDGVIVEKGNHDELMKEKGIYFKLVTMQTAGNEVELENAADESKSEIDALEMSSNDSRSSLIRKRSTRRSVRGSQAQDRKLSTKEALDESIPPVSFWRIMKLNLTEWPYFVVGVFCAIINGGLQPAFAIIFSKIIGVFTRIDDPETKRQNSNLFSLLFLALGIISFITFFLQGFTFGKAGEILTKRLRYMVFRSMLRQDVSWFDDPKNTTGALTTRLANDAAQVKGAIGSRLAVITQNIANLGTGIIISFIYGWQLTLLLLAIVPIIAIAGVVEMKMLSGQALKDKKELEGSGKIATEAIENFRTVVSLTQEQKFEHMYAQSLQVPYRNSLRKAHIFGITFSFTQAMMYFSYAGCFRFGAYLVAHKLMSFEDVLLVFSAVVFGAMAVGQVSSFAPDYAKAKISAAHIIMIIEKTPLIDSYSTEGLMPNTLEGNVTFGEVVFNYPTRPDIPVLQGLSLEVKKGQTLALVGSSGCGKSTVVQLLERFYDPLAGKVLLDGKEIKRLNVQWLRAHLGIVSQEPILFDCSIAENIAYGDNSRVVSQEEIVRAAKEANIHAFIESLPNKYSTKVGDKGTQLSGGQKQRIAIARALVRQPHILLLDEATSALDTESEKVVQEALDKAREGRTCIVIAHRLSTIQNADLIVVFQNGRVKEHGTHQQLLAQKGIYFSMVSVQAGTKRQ
T2 sequence (P08183 whole entry): as above
Sequence of MRP1 (P33527 whole entry): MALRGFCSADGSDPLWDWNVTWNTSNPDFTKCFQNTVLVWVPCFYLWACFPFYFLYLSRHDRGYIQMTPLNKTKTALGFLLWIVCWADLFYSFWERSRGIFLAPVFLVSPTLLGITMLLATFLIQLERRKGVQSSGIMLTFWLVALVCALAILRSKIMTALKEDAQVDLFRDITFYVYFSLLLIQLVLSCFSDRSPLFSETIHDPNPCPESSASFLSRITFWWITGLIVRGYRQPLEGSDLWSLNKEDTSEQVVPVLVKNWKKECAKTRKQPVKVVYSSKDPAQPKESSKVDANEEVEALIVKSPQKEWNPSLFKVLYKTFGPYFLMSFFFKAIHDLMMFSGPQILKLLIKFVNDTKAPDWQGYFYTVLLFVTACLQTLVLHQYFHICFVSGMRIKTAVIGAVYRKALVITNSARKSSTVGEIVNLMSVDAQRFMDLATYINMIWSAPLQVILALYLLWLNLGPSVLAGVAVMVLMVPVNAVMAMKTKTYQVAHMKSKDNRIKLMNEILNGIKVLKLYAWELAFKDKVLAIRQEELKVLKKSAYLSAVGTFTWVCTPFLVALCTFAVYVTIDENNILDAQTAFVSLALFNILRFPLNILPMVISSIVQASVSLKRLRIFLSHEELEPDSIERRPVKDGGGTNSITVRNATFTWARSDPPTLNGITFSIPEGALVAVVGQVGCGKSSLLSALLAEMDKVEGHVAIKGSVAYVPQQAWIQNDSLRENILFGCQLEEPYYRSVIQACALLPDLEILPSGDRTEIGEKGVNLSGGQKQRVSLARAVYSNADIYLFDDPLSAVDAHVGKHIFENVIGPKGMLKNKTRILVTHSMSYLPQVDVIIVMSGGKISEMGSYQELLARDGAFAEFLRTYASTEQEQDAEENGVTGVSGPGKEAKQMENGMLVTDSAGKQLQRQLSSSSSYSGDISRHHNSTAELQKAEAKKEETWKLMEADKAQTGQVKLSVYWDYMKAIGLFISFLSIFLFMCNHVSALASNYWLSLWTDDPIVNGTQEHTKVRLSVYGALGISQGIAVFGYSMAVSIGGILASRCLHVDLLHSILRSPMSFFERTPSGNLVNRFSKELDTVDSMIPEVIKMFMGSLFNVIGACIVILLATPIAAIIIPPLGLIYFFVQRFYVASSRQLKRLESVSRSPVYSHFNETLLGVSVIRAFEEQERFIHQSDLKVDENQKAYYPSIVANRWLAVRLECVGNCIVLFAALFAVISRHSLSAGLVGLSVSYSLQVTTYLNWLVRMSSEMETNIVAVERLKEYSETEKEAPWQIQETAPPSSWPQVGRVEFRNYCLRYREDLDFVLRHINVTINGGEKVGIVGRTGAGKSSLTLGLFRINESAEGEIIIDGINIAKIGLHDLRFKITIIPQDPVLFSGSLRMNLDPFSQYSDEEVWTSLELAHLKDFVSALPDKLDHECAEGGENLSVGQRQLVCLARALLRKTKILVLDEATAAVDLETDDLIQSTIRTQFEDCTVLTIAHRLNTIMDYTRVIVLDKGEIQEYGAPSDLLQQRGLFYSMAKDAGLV
Sequence of Multidrug resistance-associated protein 1 (P33527 whole entry): as above

Compound | inhibition at 90 min, 10 µM (MDR1) | IC50 [1] | IC50 [2] | inhibition at 90 min, 10 µM (MRP1) | also measured
COc1ccc(-c2nc(Nc3ccccc3O)c3ccccc3n2)cc1OC | > 50% | 260 nM | 290 nM | > 50% | 
O=[N+]([O-])c1cccc(Nc2ncnc3ccccc23)c1 |  | 1130 nM | 890 nM |  | GI50 at 72 h [3]: 18300 nM; Activity (MDCK-II): Active; Activity [4]: inactive; selectivity ratio (BCRP): 16
COc1ccc(-c2nc(Nc3cccc([N+](=O)[O-])c3)c3ccccc3n2)cc1OC | > 50% |  |  | > 50% | IC50 [5]: 9560 nM; GI50 at 72 h [3]: 20800 nM; Activity (MDCK-II): Active; Activity [4]: 75%
COc1ccc(-c2nc(Nc3cccc(C#N)c3)c3ccccc3n2)cc1OC | > 50% |  |  | > 50% | 
COc1ccc(-c2nc(Nc3cccc(O)c3)c3ccccc3n2)cc1OC | > 50% | 140 nM | 110 nM | > 50% | IC50 [5]: 18200 nM; GI50 at 72 h [3]: 4610 nM; selectivity ratio (BCRP; mdck2): 33
COc1ccc(-c2nc(Nc3ccccc3)c3ccccc3n2)cc1OC | > 50% | 1990 nM | 4090 nM | > 50% | 
COc1cc2ncnc(Nc3cccc([N+](=O)[O-])c3)c2cc1OC |  | 810 nM | 910 nM |  | GI50 at 72 h [3]: 1500 nM; Activity (MDCK-II): inactive; Activity [4]: 60%; selectivity ratio (BCRP): 1.85
COc1ccc(-c2nc(Nc3ccccc3[N+](=O)[O-])c3ccccc3n2)cc1OC | > 50% | 640 nM | 1550 nM | > 50% | 
O=[N+]([O-])c1cccc(Nc2nc(-c3ccccc3)nc3ccccc23)c1 |  |  |  |  | inhibition (INH) [6]: Not Active; GI50 at 72 h [3]: 67800 nM; Activity (MDCK-II): Active; Activity [4]: inactive; inhibition (INH) [7]: Not Active
COc1cc2ncnc(Nc3ccccc3[N+](=O)[O-])c2cc1OC |  | 3800 nM | 3970 nM |  | 
FC(F)(F)c1cccc(Nc2ncnc3ccccc23)c1 |  | 940 nM | 1550 nM |  | 
COc1ccc(Nc2nc(Nc3ccc(OC)c(OC)c3)c3cc(OC)c(OC)cc3n2)cc1OC |  | 1740 nM | 1520 nM |  | 
COc1ccc(Nc2ncnc3ccccc23)cc1OC |  | 4790 nM | 3380 nM |  | 
COc1cc2nc(Nc3cccc(C#N)c3)nc(Nc3cccc(C#N)c3)c2cc1OC |  | 480 nM | 470 nM |  | 
COc1cc2ncnc(Nc3ccc([N+](=O)[O-])cc3)c2cc1OC |  | 2920 nM | 2460 nM |  | 
COc1cc2ncnc(Nc3ccc(F)c(Cl)c3)c2cc1OCCCN1CCOCC1 [GEFITINIB] |  |  |  |  | GI50 at 72 h [3]: 1450 nM; Activity (MDCK-II): Active; Activity [4]: Active

Compound | inhibition at 90 min, 10 µM (MDR1) | IC50 [1] | IC50 [2] | inhibition at 90 min, 10 µM (MRP1) | also measured
Brc1cccc(Nc2ncnc3ccccc23)c1 |  | 1080 nM | 1480 nM |  | 
COc1ccc(-c2nc(Nc3cccc(C(F)(F)F)c3)c3ccccc3n2)cc1OC | > 50% | 300 nM | 240 nM | > 50% | 
COc1cc2nc(Nc3cccc(Br)c3)nc(Nc3cccc(Br)c3)c2cc1OC |  | 670 nM | 860 nM |  | 
COc1cc2nc(Nc3cccc(C(F)(F)F)c3)nc(Nc3cccc(C(F)(F)F)c3)c2cc1OC |  | 800 nM | 610 nM |  | 
COc1ccc(-c2nc(Nc3ccc(O)cc3)c3ccccc3n2)cc1OC | > 50% | 470 nM | 680 nM | > 50% | 
N#Cc1cccc(Nc2ncnc3ccccc23)c1 |  | 1180 nM | 2030 nM |  | 
COc1cc2ncnc(Nc3cccc(C(F)(F)F)c3)c2cc1OC |  | 2400 nM | 1980 nM |  | 
COc1cc2ncnc(Nc3cccc(Br)c3)c2cc1OC |  | 1730 nM | 2320 nM |  | 
Brc1cccc(Nc2nc(-c3ccccc3)nc3ccccc23)c1 |  |  |  |  | IC50 [5]: 12400 nM
COc1cc2nc(Nc3cccc([N+](=O)[O-])c3)nc(Nc3cccc([N+](=O)[O-])c3)c2cc1OC |  | 330 nM | 320 nM |  | 
COc1cc2ncnc(Nc3cccc(C#N)c3)c2cc1OC |  | 1060 nM | 930 nM |  | 
COc1ccc(-c2nc(Nc3cccc(Br)c3)c3ccccc3n2)cc1OC | > 50% | 290 nM | 400 nM | > 50% | IC50 [5]: 11800 nM
Oc1cccc(Nc2nc(-c3ccccc3)nc3ccccc23)c1 |  | 150 nM |  |  | Activity [8]: Active; inhibition (INH) [6]: Not Active; GI50 at 72 h [3]: 51100 nM; selectivity ratio (BCRP; mdck2): 340; inhibition (INH) [7]: Not Active
COc1ccc(Nc2ncnc3cc(OC)c(OC)cc23)cc1OC |  | 7380 nM | 3790 nM |  | 
COc1ccc(Nc2nc(-c3ccc(OC)c(OC)c3)nc3ccccc23)cc1OC | > 50% | 420 nM | 610 nM | > 50% | IC50 [5]: 3490 nM
